How the values were obtained:
[1] = Inhibition of trypsin
Procedure, shortened: (§1)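 Protease-inhibition assay read on a microplate (ELISA-type) reader. Activity is reported as IC50.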

[2] = Inhibition of thrombin; procedure, shortened: as §1

Compound	IC50 [1] [µM]	IC50 [2] [µM]
CC[C@H](C)[C@@H](NC(=O)[C@H](O)Cc1cc(Br)c(O)c(Br)c1)C(=O)N1[C@H](C(=O)NCCCCNC(=N)N)C[C@@H]2CC[C@@H](OS(=O)(=O)O)C[C@@H]21 (relative stereo)	18.2	> 45.5
CC[C@H](C)[C@@H](NC(=O)[C@H](O)Cc1cc(Br)c(O)c(Br)c1)C(=O)N1[C@H](C(=O)NCCCCNC(=N)N)C[C@@H]2CC[C@@H](O)C[C@@H]21 (relative stereo)	2.3	12.9
CC[C@H](C)[C@@H](NC(=O)[C@H](O)Cc1cc(Cl)c(O)c(Br)c1)C(=O)N1[C@H](C(=O)NCCCCNC(=N)N)C[C@@H]2CC[C@@H](OS(=O)(=O)O)C[C@@H]21 (relative stereo)	12.2	> 45.5
CC(C)C[C@@H](NC(=O)[C@H](O)Cc1cc(Cl)c(O)c(Cl)c1)C(=O)N1[C@H](C(=O)NCCCCNC(=N)N)C[C@@H]2CC[C@@H](O)C[C@@H]21	8.5	> 45.5
CC[C@H](C)[C@@H](NC(=O)[C@H](O)Cc1cc(Cl)c(O)c(Br)c1)C(=O)N1[C@H](C(=O)NCCCCNC(=N)N)C[C@@H]2CC[C@@H](O)C[C@@H]21 (relative stereo)	3.2	12.8

Reference: ChEMBL document CHEMBL2203163, “Bromine- and chlorine-containing aeruginosins from Microcystis aeruginosa bloom material collected in Kibbutz Geva, Israel” (J Nat Prod, 2012)
